Results as given in ChEMBL document CHEMBL4152389, “Discovery of Novel, Drug-Like Ferroptosis Inhibitors with in Vivo Efficacy” (J Med Chem, 2018).
≈ marks a conversion by molar mass, not a printed value. Calls of active or inactive are those of the source. The calls are words filed in the database; no cut-off is given here.

Experiments:
IMR-32 [1] = experiment: Inhibition of erastin-induced ferroptosis in human IMR32 cells preincubated for 1 hr followed by erastin stimulation and measured after 13 hrs by sytox green-based fluorescence assay; format: functional, cell-based
How it was run: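 IMR-32 neuroblastoma cells seeded at 25,000/well, next day pretreated 1 h in triplicate with 1/3 dilution series (5 μM to 0.68 nM) plus Sytox Green 1.6 μM, then erastin 10 μM.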

[2] = Kinetic solubility in PBS at pH 7.4 after 2 hrs by turbidimetric method; format: physicochemical; conditions: read-out: Kinetic_solubility
How it was run: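 Kinetic solubility by turbidity (UV/VIS reading); final compound 3.125–200 μM, from 4 μL DMSO solution in 196 μL 10 mM PBS pH 7.4.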

Mus musculus [3] = experiment: In vivo inhibition of iron sulphate-induced ferroptosis in C57BL/6N mouse assessed as LDH levels in plasma at 20 umol/kg, iv administered 15 mins prior to acute iron poisoning and measured after 2 hrs (reference value: 3572 +/- 185 U/L); format: functional
[4] = Intrinsic clearance in human liver microsomes at 50 uM after 15 mins to 24 hrs by LC/MS/MS analysis; format: ADME, microsome; conditions: read-out: CLH
How it was run: (§1)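 Intrinsic clearance calculated from measured microsomal half-life in human, mouse or rat liver microsomes, accounting for protein concentration and incubation volume with species-specific parameters.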

Mus musculus [5] = experiment: Toxicity in wild type mouse assessed as AST levels in plasma at 20 umol/kg, ip administered daily for 4 weeks measured at day 28 (reference value: 110 +/- 8 U/L); format: organism-based; conditions: in vivo, 672 h
Mus musculus [6] = experiment: Toxicity in wild type mouse assessed as creatinine levels in plasma at 20 umol/kg, ip administered daily for 4 weeks measured at day 28 (reference value: <0.2 mg/dl); format: organism-based; conditions: in vivo, 672 h
[7] = Intrinsic clearance in rat liver microsomes at 50 uM after 15 mins to 24 hrs by LC/MS/MS analysis; format: ADME, microsome; conditions: read-out: CLH; how it was run: as §1
Mus musculus [8] = experiment: Toxicity in wild type mouse assessed as ALT levels in plasma at 20 umol/kg, ip administered daily for 4 weeks measured at day 28 (reference value: <25 U/L); format: organism-based; conditions: in vivo, 672 h
[9] = Intrinsic clearance in mouse liver microsomes at 50 uM after 15 mins to 24 hrs by LC/MS/MS analysis; format: ADME, microsome; conditions: read-out: CLH; how it was run: as §1
Mus musculus [10] = experiment: Toxicity in wild type mouse assessed as relative gain in body weight at 20 umol/kg, ip administered daily for 4 weeks measured during compound dosing (reference value: 14.8 +/- 3.4%); format: organism-based; conditions: in vivo, 672 h
Mus musculus [11] = experiment: Toxicity in wild type mouse assessed as troponin levels in plasma at 20 umol/kg, ip administered daily for 4 weeks measured at day 28 (reference value: 0.041 +/- 0.005 ug/l); format: organism-based; conditions: in vivo, 672 h
[12] = Metabolic stability in rat plasma assessed as compound recovery at 50 uM after 6 hrs by LC/MS/MS analysis; format: ADME, cell-free; conditions: read-out: Drug recovery
How it was run: (§2)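 Compound incubated in human, rat or mouse plasma; percentage of remaining parent compound determined after 6 h.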

Mus musculus [13] = experiment: Toxicity in wild type mouse assessed as CK levels in plasma at 20 umol/kg, ip administered daily for 4 weeks measured at day 28 (reference value: 1501 +/- 196 U/L); format: organism-based; conditions: in vivo, 672 h
Mus musculus [14] = experiment: Toxicity in wild type mouse assessed as urea levels in plasma at 20 umol/kg, ip administered daily for 4 weeks measured at day 28 (reference value: 42 +/- 2 mg/dl); format: organism-based; conditions: in vivo, 672 h
Mus musculus [15] = experiment: Toxicity in wild type mouse assessed as body temperature at 20 umol/kg, ip administered daily for 4 weeks measured during compound dosing (reference value: 37 +/- 0.6 degreeC); format: organism-based; conditions: in vivo, 672 h
[16] = Metabolic stability in human plasma assessed as compound recovery at 50 uM after 6 hrs by LC/MS/MS analysis; format: ADME, cell-free; conditions: read-out: Drug recovery; how it was run: as §2
Mus musculus [17] = experiment: Toxicity in wild type mouse assessed as LDH levels in plasma at 20 umol/kg, ip administered daily for 4 weeks measured at day 28 (reference value: 227 +/- 18 U/L); format: organism-based; conditions: in vivo, 672 h
IMR-32 [18] = experiment: Inhibition of ferrous ammonium sulphate-induced ferroptosis in human IMR32 cells preincubated for 1 hr followed by ferrous ammonium sulphate stimulation and measured after 13 hrs by sytox green-based fluorescence assay
[19] = Metabolic stability in mouse plasma assessed as compound recovery at 50 uM after 6 hrs by LC/MS/MS analysis; format: ADME, cell-free; conditions: read-out: Drug recovery; how it was run: as §2
[20] = Plasma concentration in Wistar rat at 5 mg/kg, iv after 0.083 to 24 hrs by UPLC-MS analysis; format: ADME, organism-based; conditions: in vivo
How it was run: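 Single iv 5 mg/kg to three male Wistar rats; blood sampled at 0.083, 0.25, 0.5, 1, 2, 4 and 24 h; plasma drug measured by UPLC–tandem quadrupole MS, detection limit 53.1 ng/mL.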

[21] = Half life in human liver microsomes at 10 uM in presence of NADPH regenerating system by LC/MS/MS analysis; format: ADME, microsome
How it was run: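 Incubation with human liver microsomes; metabolism by CYP450 and other NADP-dependent enzymes monitored and expressed as half-life (h).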

Cl.Nc1cc(S(=O)(=O)NCCN2CCNCC2)ccc1NC1CCCCC1
IC50 (IMR-32 [1]): 296 nM
solubility kinetic at 2 h [2]: > 200 µM

CN(C)CCNS(=O)(=O)c1ccc(NC2CCCCC2)c(NCc2ccccc2)c1
IC50 (IMR-32 [1]): 554 nM
solubility kinetic at 2 h [2]: > 200 µM

Cl.O=S(=O)(NCCN1CCNCC1)c1ccc(NC2CCCCC2)c(NCc2ccccc2)c1
Activity (Mus musculus [3]): 2346 U/L
CLint scaled at 50 µM [4]: 1.1 mL/min/kg
Activity (Mus musculus [5]): 123 U/L
Activity (Mus musculus [6]): < 0.2 mg/dL
CLint scaled at 50 µM [7]: 3.4 mL/min/kg
IC50 (IMR-32 [1]): 10 nM
Activity (Mus musculus [8]): < 25 U/L
CLint scaled at 50 µM [9]: 18 mL/min/kg
Activity (Mus musculus [10]): 10.4%
Activity (Mus musculus [11]): 0.044 µg/L
remaining at 6 h, 50 µM [12]: 85.8%
Activity (Mus musculus [13]): 1865 U/L
Activity (Mus musculus [14]): 43 mg/dL
T (Mus musculus [15]): 37 °C
remaining at 6 h, 50 µM [16]: 84.2%
Activity (Mus musculus [17]): 263 U/L
inhibition (IMR-32 [18]): Active
remaining at 6 h, 50 µM [19]: 100%
solubility kinetic at 2 h [2]: > 200 µM
Cp [20]: < 53.1 ng/mL

O=S(=O)(NCCN1CCOCC1)c1ccc(NC2CCCCC2)c(NCc2ccncc2)c1
IC50 (IMR-32 [1]): 191 nM
solubility kinetic at 2 h [2]: > 200 µM

Nc1cc(S(=O)(=O)NCCN2CCOCC2)ccc1NC1CCCCC1
IC50 (IMR-32 [1]): 448 nM
solubility kinetic at 2 h [2]: > 200 µM

CN1CCN(CCNS(=O)(=O)c2ccc(NC3CCCCC3)c(N)c2)CC1
IC50 (IMR-32 [1]): 236 nM
solubility kinetic at 2 h [2]: > 200 µM

CN(C)CCNS(=O)(=O)c1ccc(NC2CCCCC2)c(N)c1
IC50 (IMR-32 [1]): 160 nM
solubility kinetic at 2 h [2]: > 200 µM

Cl.NCCNS(=O)(=O)c1ccc(NC2CCCCC2)c(N)c1
IC50 (IMR-32 [1]): 306 nM
solubility kinetic at 2 h [2]: > 200 µM

CN1CCN(CCNS(=O)(=O)c2ccc(NC3CCCCC3)c(NCc3ccccc3)c2)CC1
IC50 (IMR-32 [1]): 1070 nM
solubility kinetic at 2 h [2]: > 200 µM

CCOC(=O)c1ccc(NC2CCCCC2)c(N)c1
Activity (Mus musculus [3]): 2898 U/L
IC50 (IMR-32 [1]): 33 nM
half-life at 10 µM [21]: 6.54 min
remaining at 6 h, 50 µM [12]: 1.1%
remaining at 6 h, 50 µM [16]: 47.3%
inhibition (IMR-32 [18]): Active
remaining at 6 h, 50 µM [19]: 0%
solubility kinetic at 2 h [2]: > 200 µM

CNCCNS(=O)(=O)c1ccc(NC2CCCCC2)c(NCc2ccncc2)c1.Cl
IC50 (IMR-32 [1]): 157 nM
solubility kinetic at 2 h [2]: > 200 µM

Cl.O=S(=O)(NCCN1CCNCC1)c1ccc(NC2CCCCC2)c(NCc2ccncc2)c1
IC50 (IMR-32 [1]): 442 nM
solubility kinetic at 2 h [2]: > 200 µM

Cl.NCCNS(=O)(=O)c1ccc(NC2CCCCC2)c(NCc2ccncc2)c1
IC50 (IMR-32 [1]): 112 nM
solubility kinetic at 2 h [2]: 100 to 200 µM

COCCNS(=O)(=O)c1ccc(NC2CCCCC2)c(N)c1
IC50 (IMR-32 [1]): 492 nM
solubility kinetic at 2 h [2]: > 200 µM

Cl.NCCNS(=O)(=O)c1ccc(NC2CCCCC2)c(NCc2ccccc2)c1
Activity (Mus musculus [3]): 2293 U/L
CLint scaled at 50 µM [4]: 1.3 mL/min/kg
CLint scaled at 50 µM [7]: 27.4 mL/min/kg
IC50 (IMR-32 [1]): 12 nM
CLint scaled at 50 µM [9]: 4.8 mL/min/kg
remaining at 6 h, 50 µM [12]: 100%
remaining at 6 h, 50 µM [16]: 100%
inhibition (IMR-32 [18]): Active
remaining at 6 h, 50 µM [19]: 100%
solubility kinetic at 2 h [2]: > 200 µM

COCCNS(=O)(=O)c1ccc(NC2CCCCC2)c(NCc2ccncc2)c1
IC50 (IMR-32 [1]): 97 nM
solubility kinetic at 2 h [2]: > 200 µM

CNCCNS(=O)(=O)c1ccc(NC2CCCCC2)c(N)c1.Cl
IC50 (IMR-32 [1]): 214 nM
solubility kinetic at 2 h [2]: > 200 µM

CN(C)CCNS(=O)(=O)c1ccc(NC2CCCCC2)c(NCc2ccncc2)c1
IC50 (IMR-32 [1]): 1560 nM
solubility kinetic at 2 h [2]: > 200 µM

COCCNS(=O)(=O)c1ccc(NC2CCCCC2)c(NCc2ccccc2)c1
IC50 (IMR-32 [1]): 22 nM
solubility kinetic at 2 h [2]: 25 to 50 µM (≈ 10.4 to 20.9 µg/mL)

O=S(=O)(NCCN1CCOCC1)c1ccc(NC2CCCCC2)c(NCc2ccccc2)c1
CLint scaled at 50 µM [4]: 22.6 mL/min/kg
CLint scaled at 50 µM [7]: 326 mL/min/kg
IC50 (IMR-32 [1]): 24 nM
CLint scaled at 50 µM [9]: 1220 mL/min/kg
remaining at 6 h, 50 µM [12]: 100%
remaining at 6 h, 50 µM [16]: 100%
remaining at 6 h, 50 µM [19]: 100%
solubility kinetic at 2 h [2]: 50 to 100 µM (≈ 23.6 to 47.3 µg/mL)

CNCCNS(=O)(=O)c1ccc(NC2CCCCC2)c(NCc2ccccc2)c1.Cl
Activity (Mus musculus [3]): 2093 U/L
CLint scaled at 50 µM [4]: 1.7 mL/min/kg
CLint scaled at 50 µM [7]: 161 mL/min/kg
IC50 (IMR-32 [1]): 3 nM
CLint scaled at 50 µM [9]: 139 mL/min/kg
remaining at 6 h, 50 µM [12]: 65.8%
remaining at 6 h, 50 µM [16]: 90.3%
inhibition (IMR-32 [18]): Active
remaining at 6 h, 50 µM [19]: 100%
solubility kinetic at 2 h [2]: > 200 µM

CN1CCN(CCNS(=O)(=O)c2ccc(NC3CCCCC3)c(NCc3ccncc3)c2)CC1
IC50 (IMR-32 [1]): 1520 nM
solubility kinetic at 2 h [2]: > 200 µM
